Source: ChEMBL document CHEMBL1135185, “Synthesis and PTP1B inhibition of 1,2-naphthoquinone derivatives as potent anti-diabetic agents” (Bioorg Med Chem Lett, 2002)
Each block holds one compound with its values, some of them ahead of it. Activity calls are given as the source filed them. The rule behind the calls is not given here.

Tests used:
[1] = In vitro inhibitory activity against recombinant […] Yop using fluorescein diphosphate (FDP) as a substrate
[2] = target: T1, Receptor-type tyrosine-protein phosphatase C (Homo sapiens, UniProt P08575); experiment: In vitro inhibitory activity against recombinant human CD45 using fluorescein diphosphate (FDP) as a substrate
T1 sequence (P08575 whole entry): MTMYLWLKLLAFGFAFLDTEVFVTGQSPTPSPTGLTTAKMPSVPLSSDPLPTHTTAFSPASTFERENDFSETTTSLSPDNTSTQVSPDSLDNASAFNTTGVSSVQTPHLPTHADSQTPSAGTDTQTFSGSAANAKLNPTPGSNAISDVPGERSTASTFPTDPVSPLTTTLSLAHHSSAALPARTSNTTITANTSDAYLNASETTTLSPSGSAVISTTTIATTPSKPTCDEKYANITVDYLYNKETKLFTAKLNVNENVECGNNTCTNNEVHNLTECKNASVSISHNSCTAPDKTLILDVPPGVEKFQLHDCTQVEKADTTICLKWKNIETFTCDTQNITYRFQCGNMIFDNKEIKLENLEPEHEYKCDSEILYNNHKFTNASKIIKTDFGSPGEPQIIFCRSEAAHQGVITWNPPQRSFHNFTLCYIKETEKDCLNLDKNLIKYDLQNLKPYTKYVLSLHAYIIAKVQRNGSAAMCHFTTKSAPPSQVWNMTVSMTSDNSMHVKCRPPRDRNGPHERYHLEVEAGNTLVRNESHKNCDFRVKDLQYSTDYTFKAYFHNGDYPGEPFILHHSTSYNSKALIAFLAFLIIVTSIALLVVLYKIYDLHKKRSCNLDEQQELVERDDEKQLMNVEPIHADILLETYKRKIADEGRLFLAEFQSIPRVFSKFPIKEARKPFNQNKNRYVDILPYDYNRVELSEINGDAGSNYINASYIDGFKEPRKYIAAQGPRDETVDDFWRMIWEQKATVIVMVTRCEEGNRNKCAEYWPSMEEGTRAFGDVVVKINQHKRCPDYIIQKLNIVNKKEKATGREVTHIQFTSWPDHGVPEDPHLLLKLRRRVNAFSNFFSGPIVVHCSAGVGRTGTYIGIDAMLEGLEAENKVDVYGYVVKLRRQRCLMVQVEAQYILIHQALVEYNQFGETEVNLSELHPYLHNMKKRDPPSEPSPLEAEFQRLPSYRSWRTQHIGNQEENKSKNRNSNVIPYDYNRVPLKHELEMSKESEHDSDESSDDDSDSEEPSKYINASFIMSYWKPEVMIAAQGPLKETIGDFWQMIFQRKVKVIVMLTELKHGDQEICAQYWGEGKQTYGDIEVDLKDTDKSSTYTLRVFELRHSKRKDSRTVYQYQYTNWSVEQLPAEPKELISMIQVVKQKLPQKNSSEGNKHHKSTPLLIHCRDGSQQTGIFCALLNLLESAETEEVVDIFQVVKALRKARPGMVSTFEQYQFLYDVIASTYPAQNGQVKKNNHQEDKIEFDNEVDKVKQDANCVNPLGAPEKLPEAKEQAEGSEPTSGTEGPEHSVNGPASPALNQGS

[3] = target: T2, Tyrosine-protein phosphatase non-receptor type 1 (Homo sapiens, UniProt P18031); experiment: In vitro inhibitory activity against recombinant human protein-tyrosine phosphatase 1B (PTP1B) using fluorescein diphosphate (FDP) as a substrate
T2 sequence (P18031 whole entry): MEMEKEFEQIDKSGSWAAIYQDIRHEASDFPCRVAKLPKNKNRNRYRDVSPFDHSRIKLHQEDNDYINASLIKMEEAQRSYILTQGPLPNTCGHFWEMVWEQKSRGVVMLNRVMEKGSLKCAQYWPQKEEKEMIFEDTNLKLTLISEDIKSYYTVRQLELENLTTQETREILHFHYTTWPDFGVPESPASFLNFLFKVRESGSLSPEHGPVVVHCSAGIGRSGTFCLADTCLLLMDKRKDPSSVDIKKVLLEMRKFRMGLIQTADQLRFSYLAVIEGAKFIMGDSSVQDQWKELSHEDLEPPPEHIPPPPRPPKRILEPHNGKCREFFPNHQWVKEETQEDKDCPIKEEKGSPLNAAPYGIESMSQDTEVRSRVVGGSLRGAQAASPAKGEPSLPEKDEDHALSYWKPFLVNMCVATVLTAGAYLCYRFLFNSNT
Outline: (§1)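 Recombinant human PTP1B enzyme, fluorescein diphosphate (FDP) as substrate. Enzyme activity was followed by fluorescence measurement. IC50 values were obtained by direct regression curve analysis.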

[4] = target: T3, M-phase inducer phosphatase 2 (Homo sapiens, UniProt P30305); experiment: In vitro inhibitory activity against recombinant human Cdc25B using fluorescein diphosphate (FDP) as a substrate
T3 sequence (P30305 whole entry): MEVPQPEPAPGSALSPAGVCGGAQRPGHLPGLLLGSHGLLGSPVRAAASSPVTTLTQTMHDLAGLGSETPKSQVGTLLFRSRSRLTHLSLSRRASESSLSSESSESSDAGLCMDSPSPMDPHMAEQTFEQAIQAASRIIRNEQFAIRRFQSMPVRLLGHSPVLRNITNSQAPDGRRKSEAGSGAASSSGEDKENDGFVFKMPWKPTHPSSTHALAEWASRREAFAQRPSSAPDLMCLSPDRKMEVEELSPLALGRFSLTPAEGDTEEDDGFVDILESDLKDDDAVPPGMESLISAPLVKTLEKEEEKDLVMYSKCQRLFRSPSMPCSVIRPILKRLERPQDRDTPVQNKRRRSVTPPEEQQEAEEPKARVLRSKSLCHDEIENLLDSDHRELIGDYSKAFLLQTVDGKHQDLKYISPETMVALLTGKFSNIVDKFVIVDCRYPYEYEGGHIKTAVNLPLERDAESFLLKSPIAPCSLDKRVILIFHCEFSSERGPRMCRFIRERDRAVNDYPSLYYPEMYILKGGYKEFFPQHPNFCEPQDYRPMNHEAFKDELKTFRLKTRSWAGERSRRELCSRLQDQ

[5] = target: Receptor-type tyrosine-protein phosphatase F (Homo sapiens, UniProt P10586); experiment: In vitro inhibitory activity against recombinant human LAR using fluorescein diphosphate (FDP) as a substrate
[6] = In vitro inhibitory activity against recombinant human PPI using fluorescein diphosphate (FDP) as a substrate
[7] = target: T2, Tyrosine-protein phosphatase non-receptor type 1; experiment: Inhibition of human Protein-tyrosine phosphatase 1B (PTP1B) using fluorescein diphosphate (FDP); outline: as §1
Mus musculus = experiment: In vivo test to determine the ability to reduce plasma glucose levels in ob/ob mice at oral dose of 25 mg/kg/day for 5 days; Active; format: functional, organism-based
[8] = target: T2, Tyrosine-protein phosphatase non-receptor type 1; experiment: In vitro inhibitory activity against recombinant human protein-tyrosine phosphatase 1B (PTP1B) using fluorescein diphosphate (FDP) as a substrate; Not active; outline: as §1

Sequence of Receptor-type tyrosine-protein phosphatase F (P10586 whole entry): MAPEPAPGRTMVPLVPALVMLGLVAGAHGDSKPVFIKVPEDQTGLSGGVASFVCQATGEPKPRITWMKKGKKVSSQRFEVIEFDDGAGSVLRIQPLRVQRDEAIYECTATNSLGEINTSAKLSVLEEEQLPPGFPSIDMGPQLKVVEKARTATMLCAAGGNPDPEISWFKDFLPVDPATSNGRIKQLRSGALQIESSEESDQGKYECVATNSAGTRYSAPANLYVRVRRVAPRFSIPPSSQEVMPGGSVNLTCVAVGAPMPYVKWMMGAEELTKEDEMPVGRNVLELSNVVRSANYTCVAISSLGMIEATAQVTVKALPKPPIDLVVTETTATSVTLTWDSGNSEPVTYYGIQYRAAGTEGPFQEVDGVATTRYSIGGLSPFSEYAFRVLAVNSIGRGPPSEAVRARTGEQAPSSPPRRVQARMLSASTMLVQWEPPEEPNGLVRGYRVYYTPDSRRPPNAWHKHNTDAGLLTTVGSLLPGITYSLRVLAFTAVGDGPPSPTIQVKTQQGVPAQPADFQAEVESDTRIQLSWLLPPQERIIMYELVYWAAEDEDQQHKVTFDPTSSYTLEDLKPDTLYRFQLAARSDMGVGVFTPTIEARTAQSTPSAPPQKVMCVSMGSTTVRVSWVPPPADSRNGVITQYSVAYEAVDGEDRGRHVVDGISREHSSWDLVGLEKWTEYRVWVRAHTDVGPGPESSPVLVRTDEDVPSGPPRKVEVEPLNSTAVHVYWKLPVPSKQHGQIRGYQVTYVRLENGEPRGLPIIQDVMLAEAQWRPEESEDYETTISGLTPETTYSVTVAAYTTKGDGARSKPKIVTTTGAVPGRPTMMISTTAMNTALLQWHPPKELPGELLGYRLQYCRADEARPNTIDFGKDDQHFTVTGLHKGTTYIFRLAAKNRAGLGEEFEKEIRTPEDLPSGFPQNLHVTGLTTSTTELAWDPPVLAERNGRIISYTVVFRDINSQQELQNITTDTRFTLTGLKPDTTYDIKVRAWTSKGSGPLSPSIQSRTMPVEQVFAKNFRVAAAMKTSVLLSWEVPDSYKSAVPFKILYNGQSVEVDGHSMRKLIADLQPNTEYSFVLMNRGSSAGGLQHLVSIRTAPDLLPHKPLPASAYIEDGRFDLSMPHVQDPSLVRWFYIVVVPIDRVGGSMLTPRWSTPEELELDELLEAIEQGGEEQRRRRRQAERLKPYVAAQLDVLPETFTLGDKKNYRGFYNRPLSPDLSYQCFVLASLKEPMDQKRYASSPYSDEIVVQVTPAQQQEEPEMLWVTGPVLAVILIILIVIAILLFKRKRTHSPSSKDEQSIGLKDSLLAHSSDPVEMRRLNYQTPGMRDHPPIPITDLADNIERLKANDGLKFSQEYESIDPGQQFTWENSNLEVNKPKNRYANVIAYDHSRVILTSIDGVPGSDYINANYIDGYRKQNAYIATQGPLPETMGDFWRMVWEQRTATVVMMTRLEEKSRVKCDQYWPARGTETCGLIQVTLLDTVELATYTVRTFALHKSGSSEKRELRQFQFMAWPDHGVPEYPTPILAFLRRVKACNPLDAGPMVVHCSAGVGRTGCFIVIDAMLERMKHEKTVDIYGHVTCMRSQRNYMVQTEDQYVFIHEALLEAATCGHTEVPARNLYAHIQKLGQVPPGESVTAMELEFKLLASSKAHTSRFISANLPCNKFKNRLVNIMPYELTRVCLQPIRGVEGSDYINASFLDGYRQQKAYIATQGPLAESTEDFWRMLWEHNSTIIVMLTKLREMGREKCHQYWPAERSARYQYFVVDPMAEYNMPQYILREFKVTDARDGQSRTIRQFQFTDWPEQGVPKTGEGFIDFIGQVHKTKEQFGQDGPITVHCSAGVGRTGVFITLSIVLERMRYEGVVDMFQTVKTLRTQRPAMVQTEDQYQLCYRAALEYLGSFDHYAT

SMILES: CCOC(=O)CCC1=C(n2ccc3ccccc32)c2ccccc2C(=O)C1=O
IC50 [7]: 0.27 µM

SMILES: CC(C)(C)OC(=O)COc1ccc(CC2=C(c3ccccc3)c3ccccc3C(=O)C2=O)cc1
IC50 [7]: 1.48 µM

SMILES: CC(C)(C)OC(=O)COc1ccc(CC2=C(n3ccc4ccccc43)c3ccccc3C(=O)C2=O)cc1
IC50 [7]: 0.65 µM | Reduction (Mus musculus): Active

SMILES: CCOC(=O)c1ccc(CCC2=C(c3ccccc3)c3ccccc3C(=O)C2=O)cc1
IC50 [7]: 1.01 µM

SMILES: O=C1C=Cc2ccccc2C1=O [1,2-NAPHTHOQUINONE]
IC50 [7]: 24.6 µM

SMILES: CCOC(=O)Nc1cccc2c1C(=O)C(=O)C=C2c1ccccc1
IC50 ([3]; read-out: IC50): 0.65 µM

SMILES: COC(=O)CCc1ccc2c(c1)C(n1ccc3ccccc31)=CC(=O)C2=O
IC50 [7]: 0.92 µM

SMILES: O=C1C=C(c2ccc(-c3ccccc3)cc2)c2ccccc2C1=O
IC50 ([3]; read-out: IC50): 5.4 µM

SMILES: COC(=O)CCC1=C(n2ccc3ccccc32)c2ccc(CCC(=O)OC)cc2C(=O)C1=O
IC50 [7]: 0.94 µM

SMILES: COC(=O)CCC1=C(c2ccccc2)c2cc(CCC(=O)OC)ccc2C(=O)C1=O
IC50 [7]: 0.68 µM

SMILES: O=C(Nc1cccc2c1C(=O)C(=O)C=C2c1ccccc1)OCc1ccccc1
IC50 ([3]; read-out: IC50): 1.34 µM

SMILES: O=C1C=C(n2ccc3ccccc32)c2ccc(OC(Cc3ccccc3)C(=O)O)cc2C1=O (stereo unspecified)
IC50 ([3]; read-out: IC50): 2.07 µM

SMILES: O=C(Nc1ccc2c(c1)C(=O)C(=O)C=C2c1ccccc1)OCc1ccccc1
IC50 ([3]; read-out: IC50): 2.25 µM

SMILES: CCCCCOc1ccc2c(c1)C(=O)C(=O)C=C2c1ccccc1
IC50 ([3]; read-out: IC50): 0.92 µM

SMILES: O=C1C=C(c2c(-c3ccccc3)[nH]c3ccccc23)c2ccccc2C1=O
IC50 [8]: Not Active

SMILES: COC(=O)CCc1ccc2c(c1)C(c1ccccc1)=CC(=O)C2=O
IC50 [7]: 0.33 µM

SMILES: COC(=O)C(Cc1ccccc1)Oc1ccc2c(c1)C(=O)C(=O)C=C2c1ccccc1 (stereo unspecified)
IC50 ([3]; read-out: IC50): 2.54 µM

SMILES: O=C(O)COc1ccc(CC2=C(n3ccc4ccccc43)c3ccccc3C(=O)C2=O)cc1
IC50 [7]: 1.01 µM

SMILES: O=C(O)COc1ccc(CC2=C(c3ccccc3)c3ccccc3C(=O)C2=O)cc1
IC50 [7]: 1.54 µM

SMILES: CCCCCOC1=C(c2ccccc2)c2ccccc2C(=O)C1=O
IC50 ([3]; read-out: IC50): 2.69 µM

SMILES: CCCCCOc1ccc2c(c1)C(c1ccccc1)=CC(=O)C2=O
IC50 [8]: Not Active

SMILES: CCOC(=O)CCC1=C(c2ccccc2)c2ccccc2C(=O)C1=O
IC50 [7]: 0.43 µM

SMILES: CCN(CC)C(=O)CCC1=C(c2ccccc2)c2ccccc2C(=O)C1=O
IC50 [7]: 0.61 µM

Second part, the compound after the results:

IC50 [1]: 12 µM | IC50 [2]: 1.65 µM | IC50 ([3]; read-out: IC50): 1.54 µM | IC50 [4]: 2.13 µM
SMILES: COC(=O)c1ccc(C2=CC(=O)C(=O)c3ccccc32)cc1

IC50 [5]: 10.2 µM | IC50 [1]: 25.6 µM | IC50 [6]: 3.19 µM | IC50 [2]: 3.07 µM | IC50 ([3]; read-out: IC50): 1.13 µM | IC50 [4]: 1.95 µM
SMILES: O=C1C=C(c2c[nH]c3ccccc23)c2ccccc2C1=O

IC50 ([3]; read-out: IC50): 3 µM
SMILES: O=C1C=C(c2c[nH]c3ccc(C(=O)O)cc23)c2ccccc2C1=O

IC50 ([3]; read-out: IC50): 1.17 µM
SMILES: O=C1C=C(c2ccccc2[N+](=O)[O-])c2ccccc2C1=O

IC50 ([3]; read-out: IC50): 29.1 µM
SMILES: COC1=CC(=O)C(=O)c2ccccc21

IC50 ([3]; read-out: IC50): 24.6 µM
SMILES: NC1=CC(=O)C(=O)c2ccccc21 [4-AMINO-[1,2]NAPHTHOQUINONE]

IC50 ([3]; read-out: IC50): 5.05 µM
SMILES: O=C1C=C(c2cc(Cl)ccc2Cl)c2ccccc2C1=O

IC50 [8]: Not Active
SMILES: Cc1c(C2=CC(=O)C(=O)c3ccccc32)c2ccccc2n1C

IC50 ([3]; read-out: IC50): 5.29 µM
SMILES: O=C1C=C(S(=O)(=O)O)c2ccccc2C1=O

IC50 ([3]; read-out: IC50): 0.44 µM
SMILES: O=C1C=C(c2ccc(O)cc2)c2ccccc2C1=O

IC50 ([3]; read-out: IC50): 5.73 µM
SMILES: CC(C)(C)c1cc(C2=CC(=O)C(=O)c3ccccc32)cc(C(C)(C)C)c1O

IC50 [3]: Not Active
SMILES: O=C1C=C(N2CCCC2)c2ccccc2C1=O

IC50 ([3]; read-out: IC50): 4.56 µM
SMILES: O=C1C=C(c2c[nH]c3cc(C(=O)O)ccc23)c2ccccc2C1=O

IC50 ([3]; read-out: IC50): 2.15 µM
SMILES: CCOC(=O)COc1ccccc1C1=CC(=O)C(=O)c2ccccc21

IC50 ([3]; read-out: IC50): 5.24 µM
SMILES: COc1ccc(C2=CC(=O)C(=O)c3ccccc32)cc1

IC50 ([3]; read-out: IC50): 0.5 µM
SMILES: O=C1C=C(c2cc(F)ccc2F)c2ccccc2C1=O

IC50 ([3]; read-out: IC50): 2.15 µM
SMILES: O=C1C=C(c2cccc3ccccc23)c2ccccc2C1=O

IC50 [8]: Not Active
SMILES: CCCCCCCCCCC1=CC(=O)C(=O)c2ccccc21

IC50 ([3]; read-out: IC50): 36.5 µM
SMILES: O=C1C=C(OCCCO)c2ccccc2C1=O

IC50 ([3]; read-out: IC50): 1.6 µM
SMILES: O=C1C=C(c2ccccc2O)c2ccccc2C1=O

IC50 ([3]; read-out: IC50): 1.07 µM
SMILES: CCOC(=O)COc1ccc(C2=CC(=O)C(=O)c3ccccc32)cc1

IC50 [5]: 8.99 µM | IC50 [1]: 17.9 µM | IC50 [6]: 8.06 µM | IC50 [2]: 3.27 µM | IC50 ([3]; read-out: IC50): 0.32 µM | IC50 [4]: 3 µM
SMILES: O=C1C=C(C2CCCCC2)c2ccccc2C1=O

IC50 ([3]; read-out: IC50): 10.1 µM
SMILES: CC(C)C1=CC(=O)C(=O)c2ccccc21

IC50 ([3]; read-out: IC50): 3.3 µM
SMILES: CCCCCCC1=CC(=O)C(=O)c2ccccc21

IC50 ([3]; read-out: IC50): 4.2 µM
SMILES: O=C1C=C(C2CCCC2)c2ccccc2C1=O

IC50 ([3]; read-out: IC50): 34.9 µM
SMILES: CN(C1=CC(=O)C(=O)c2ccccc21)c1ccccc1

IC50 [8]: Not Active
SMILES: CCCCC1=CC(=O)C(=O)c2ccccc21

IC50 ([3]; read-out: IC50): 2.04 µM
SMILES: COc1ccc2c(c1)C(=O)C(=O)C=C2c1ccccc1

IC50 ([3]; read-out: IC50): 1.42 µM
SMILES: O=C1C=C(Cc2ccccc2)c2ccccc2C1=O

IC50 [1]: 21.1 µM | IC50 [6]: 8.37 µM | IC50 [2]: 0.84 µM | IC50 ([3]; read-out: IC50): 0.86 µM | IC50 [4]: 9.52 µM
SMILES: O=C1C=C(c2ccccc2)c2ccccc2C1=O
